Measured values reported in ChEMBL document CHEMBL1828513, “Overcoming human P-glycoprotein-dependent multidrug resistance with novel dihydro-β-agarofuran sesquiterpenes” (Eur J Med Chem, 2011).
pKi: −log10 of the molar value.

How the values were obtained:
[1] = Intrinsic toxicity in wild type mouse NIH/3T3 cells assessed as cell growth at 10 uM relative to control; assay type: cell-based, NIH3T3; conditions: wild type NIH/3T3 cells, read-out: Activity
Outline: (§1)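 Parental NIH-3T3 and MDR1-G185-transfected cells were cultured in DMEM with 10% heat-inactivated FBS, 2 mM L-glutamine and penicillin/streptomycin. Cells were exposed to 10 µM compound. Growth is reported as percent of untreated control. Mean ± S.D. of three independent experiments in triplicate.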

[2] = target: T1, MDR1 (ABCB1, P-glycoprotein) (Homo sapiens, UniProt P08183); experiment: Inhibition of human MDR1 expressed in mouse NIH-3T3 cells assessed as daunomycin efflux at 10 uM after 30 mins by flow cytometry relative to control; assay type: cell-based, NIH3T3; conditions: mouse NIH-3T3 cells expressing human MDR1, probe daunomycin, read-out: Imax
Outline: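 Transfected MDR1-G185 NIH-3T3 cells were seeded 24 h prior at 10^5 cells/well. They were co-incubated 30 min at 37 °C in DMEM + 10% iFBS with 2 µM daunomycin and 10 µM sesquiterpene, then washed in ice-cold PBS, trypsinized and read by flow cytometry. Retention is expressed relative to 5 mM ortho-vanadate (100% Pgp inhibition). Mean ± S.D. of three independent experiments in triplicate.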

[3] = target: T2, ATP-dependent translocase ABCB1 (Homo sapiens, UniProt P08183); experiment: Inhibition of human MDR1 expressed in mouse NIH-3T3 cells assessed as daunomycin efflux after 30 mins by flow cytometry; assay type: cell-based, NIH3T3
Outline: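 MDR1-G185-transfected NIH-3T3 cells in log phase were seeded 24 h beforehand at 10^5 cells/well. They were incubated 30 min at 37 °C in DMEM + 10% iFBS with 2 µM daunomycin and varied sesquiterpene concentrations, washed in ice-cold PBS, trypsinized, and read for single-cell fluorescence by flow cytometry.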

[4] = target: T1, MDR1 (ABCB1, P-glycoprotein); experiment: (§2) Inhibition of human MDR1 expressed in mouse NIH-3T3 cells assessed as daunomycin efflux at 10 uM after 30 mins by flow cytometry; assay type: cell-based, NIH3T3; conditions: mouse NIH-3T3 cells expressing human MDR1, probe daunomycin
[5] = Intrinsic toxicity in mouse NIH/3T3 cells expressing human MDR1 assessed as cell growth at 10 uM relative to control; assay type: ADME, cell-based, NIH3T3; conditions: read-out: Activity; outline: as §1
[6] = target: T2, ATP-dependent translocase ABCB1; experiment: as §2; assay type: cell-based, NIH3T3; conditions: nih3t3, 0.5 h, 10 µM

T1 sequence (P08183 whole entry): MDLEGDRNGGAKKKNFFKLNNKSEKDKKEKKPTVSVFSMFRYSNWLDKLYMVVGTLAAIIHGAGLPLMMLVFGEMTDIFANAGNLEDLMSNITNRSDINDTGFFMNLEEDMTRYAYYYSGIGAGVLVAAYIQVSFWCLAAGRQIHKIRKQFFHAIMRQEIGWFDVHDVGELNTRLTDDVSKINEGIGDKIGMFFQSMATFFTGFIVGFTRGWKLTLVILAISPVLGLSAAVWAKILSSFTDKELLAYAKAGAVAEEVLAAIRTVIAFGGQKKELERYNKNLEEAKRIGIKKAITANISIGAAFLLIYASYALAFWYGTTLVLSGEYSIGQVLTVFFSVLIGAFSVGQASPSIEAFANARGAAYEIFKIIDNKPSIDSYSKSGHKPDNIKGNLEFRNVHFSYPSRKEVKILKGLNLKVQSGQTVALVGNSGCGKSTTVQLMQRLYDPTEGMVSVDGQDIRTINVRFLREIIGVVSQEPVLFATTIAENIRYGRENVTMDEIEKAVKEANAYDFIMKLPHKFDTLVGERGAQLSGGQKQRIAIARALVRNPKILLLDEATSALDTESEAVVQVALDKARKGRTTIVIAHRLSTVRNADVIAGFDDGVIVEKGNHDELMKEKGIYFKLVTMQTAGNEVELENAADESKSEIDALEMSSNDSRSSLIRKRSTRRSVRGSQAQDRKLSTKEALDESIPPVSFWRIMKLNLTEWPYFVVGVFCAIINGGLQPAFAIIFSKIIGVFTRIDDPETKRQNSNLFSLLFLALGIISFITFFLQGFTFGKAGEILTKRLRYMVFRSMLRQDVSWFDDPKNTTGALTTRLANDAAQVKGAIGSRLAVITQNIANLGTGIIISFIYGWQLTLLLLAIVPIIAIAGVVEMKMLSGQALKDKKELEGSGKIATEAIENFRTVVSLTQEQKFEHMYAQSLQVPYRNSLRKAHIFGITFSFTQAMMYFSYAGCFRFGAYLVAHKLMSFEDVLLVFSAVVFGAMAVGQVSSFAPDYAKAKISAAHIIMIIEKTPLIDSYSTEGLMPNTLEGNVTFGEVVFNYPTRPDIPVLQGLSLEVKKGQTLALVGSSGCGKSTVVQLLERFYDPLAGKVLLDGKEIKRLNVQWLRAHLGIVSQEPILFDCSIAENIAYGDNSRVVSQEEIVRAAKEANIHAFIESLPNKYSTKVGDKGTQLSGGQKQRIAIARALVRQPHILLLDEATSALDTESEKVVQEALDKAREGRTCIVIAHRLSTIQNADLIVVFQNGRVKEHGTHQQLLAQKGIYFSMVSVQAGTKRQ
T2 sequence (P08183 whole entry): as above

inhibition at 0.5 h, 10 µM [2] [%]	pKi [3]	inhibition at 0.5 h, 10 µM [4] [%]	inhibition (INH) [6]	Compound	viability at 10 µM [1] [%]	viability at 10 µM [5] [%]
–	–	–	Active	CC(=O)OC[C@]12[C@@H](OC(=O)c3ccoc3)C[C@@H]3[C@@H](OC(=O)c4ccccc4)[C@]1(OC3(C)C)[C@@](C)(O)C[C@H](O)[C@@H]2OC(C)=O	–	–
> 90	6.42	70	–	CC(=O)O[C@H]1[C@@H](OC(=O)c2ccccc2)C[C@](C)(O)[C@]23OC(C)(C)[C@H](C[C@H](OC(=O)c4ccoc4)[C@]12C)[C@H]3OC(=O)c1ccccc1	108	98
–	–	–	Active	CC(=O)O[C@H]1[C@H](OC(=O)c2ccoc2)[C@@]2(C)[C@@H](OC(=O)c3ccccc3)C[C@@H]3C[C@]2(OC3(C)C)[C@@](C)(O)[C@H]1OC(C)=O	–	–
> 90	6.19	70	–	CC(=O)O[C@@H]1[C@H](OC(C)=O)[C@@H](C)[C@@]23C[C@@H](C[C@H](OC(=O)c4ccccc4)[C@]2(C)[C@H]1OC(=O)c1ccoc1)C(C)(C)O3	91.8	92.4
–	–	–	Active	CC(=O)O[C@@H]1C[C@](C)(O)[C@@]23C[C@@H](C[C@H](OC(=O)c4ccccc4)[C@]2(C)[C@H]1OC(=O)c1ccoc1)C(C)(C)O3	–	–
–	–	–	Active	CC(=O)O[C@@H]1C[C@](C)(O)[C@@]23C[C@@H](C[C@H](OC(=O)c4ccoc4)[C@]2(C)[C@H]1OC(=O)c1ccoc1)C(C)(C)O3	–	–
> 90	6.24	70	–	CC(=O)O[C@@H]1C[C@](C)(O)[C@@]23C[C@@H](C[C@H](OC(=O)/C=C/c4ccccc4)[C@]2(C)[C@H]1OC(=O)c1ccoc1)C(C)(C)O3	86	100
–	–	–	Active	CC(=O)O[C@@H]1C[C@@H](C)[C@@]23C[C@@H](C[C@H](OC(=O)c4ccccc4)[C@]2(C)[C@H]1OC(=O)c1ccoc1)C(C)(C)O3	–	–
–	–	–	Active	CC1(C)O[C@]23C[C@H]1C[C@H](OC(=O)c1ccccc1)[C@]2(C)[C@@H](OC(=O)c1ccoc1)CC[C@]3(C)O	–	–

Second part, the compound before the results:

Compound	inhibition at 0.5 h, 10 µM [2] [%]	pKi [3]	inhibition at 0.5 h, 10 µM [4] [%]	inhibition (INH) [6]	viability at 10 µM [1] [%]	viability at 10 µM [5] [%]
CC(=O)OC[C@]12[C@@H](OC(=O)c3ccoc3)C[C@@H]3[C@@H](OC(=O)c4ccccc4)[C@]1(OC3(C)C)[C@@](C)(O)C[C@H](OC(=O)c1ccccc1)[C@@H]2OC(C)=O	> 90	6.47	70	–	82.1	84.3
CC(=O)OC[C@]12[C@@H](OC(=O)c3ccoc3)C[C@@H]3[C@@H](OC(=O)c4ccccc4)[C@]1(OC3(C)C)[C@@](C)(O)C[C@H](OC(C)=O)[C@@H]2OC(C)=O	> 90	6.23	70	–	92.4	87.8
CC(=O)OC[C@]12[C@@H](OC(=O)c3ccccc3)C[C@@H]3[C@@H](OC(=O)c4ccccc4)[C@]1(OC3(C)C)[C@@](C)(O)C[C@H](O)[C@@H]2OC(C)=O	> 90	6.33	70	–	84.4	105
CC(=O)OC[C@]12[C@@H](OC(=O)c3ccoc3)C[C@@H]3[C@@H](OC(C)=O)[C@]1(OC3(C)C)[C@@](C)(O)C[C@H](OC(C)=O)[C@@H]2OC(C)=O	–	–	–	Active	–	–
CC(=O)OC[C@]12[C@@H](OC(=O)c3ccccc3)C[C@@H]3[C@@H](OC(=O)c4ccccc4)[C@]1(OC3(C)C)[C@@](C)(O)C[C@H](OC(C)=O)[C@@H]2OC(C)=O	> 90	6.41	70	–	76.7	77.2
CC(=O)OC[C@]12[C@@H](OC(=O)c3ccoc3)C[C@@H]3[C@@H](OC(=O)c4ccoc4)[C@]1(OC3(C)C)[C@@](C)(O)C[C@H](OC(C)=O)[C@@H]2OC(C)=O	> 90	6.29	70	–	92	82.9
CC(=O)OC[C@]12[C@@H](OC(=O)c3ccccc3)C[C@@H]3[C@@H](OC(C)=O)[C@]1(OC3(C)C)[C@@](C)(O)C[C@H](OC(C)=O)[C@@H]2OC(C)=O	–	–	–	Active	–	–
COc1ccc(CCN(C)CCCC(C#N)(c2ccc(OC)c(OC)c2)C(C)C)cc1OC (centres undefined)	–	–	–	–	–	79.2
